Common to all, as to format: functional, organism-based
The test system of assay [1] is Pseudomonas aeruginosa. Nature of the assay: Inhibition of pyocyanin production in Pseudomonas aeruginosa. The procedure, abridged: (§1)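 Overnight nutrient broth cultures were pelleted, resuspended, grown to mid-log phase (OD600 0.3–0.5), and diluted to OD600 0.05. Cultures were exposed to compound in water at 50.00, 25.00, 10.00, 5.00, 2.50, 1.00, 0.10, 0.001 or zero final concentration, shaken 18 h at 37 C. Viable cells were counted, and the pellet OD600 was used to normalise pigment per bacterial OD unit.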

Assay [2] concerns Pseudomonas aeruginosa. Nature of the assay: Inhibition of pyoverdin production in Pseudomonas aeruginosa. An outline of the steps:
as §1

The subject of assay [3] is Pseudomonas aeruginosa. Nature of the assay: Inhibition of pyocyanin production in Pseudomonas aeruginosa ATCC 9027. The procedure, abridged: as §1
Assay [4] has as its system Pseudomonas aeruginosa. The assay can be described thus: Inhibition of pyoverdin production in Pseudomonas aeruginosa ATCC 9027. The procedure, abridged: as §1

The source made the active and inactive calls. The rule behind the calls is not given here.

What is called IC50 is the point on the concentration scale where inhibition reaches its midpoint. A low value points to inhibition by little substance.

With THIMEROSAL, the IC50 with Pseudomonas aeruginosa [1] came to 708 nM; in the assay with Pseudomonas aeruginosa [2], 603 nM; with Pseudomonas aeruginosa [3] it was 3160 nM; with Pseudomonas aeruginosa [4], 3170 nM.

As for “triethylplumbyl 4-methylbenzenesulfonate”, the IC50 is 282 nM with Pseudomonas aeruginosa [1], 355 nM in the assay on Pseudomonas aeruginosa [2], 158 nM in the assay with Pseudomonas aeruginosa [3] and 794 nM in the assay with Pseudomonas aeruginosa [4].

As to `CCOP(=O)(OCC)O/N=C(/C)c1cccc(C)c1`, the result in the assay with Pseudomonas aeruginosa [1] and in the assay with Pseudomonas aeruginosa [2] was inactive.

Regarding PHENYL MERCURIC NITRATE, the IC50 with Pseudomonas aeruginosa [1] was 3020 nM; in the assay on Pseudomonas aeruginosa [2], 3160 nM; with Pseudomonas aeruginosa [3], 3240 nM; in the assay on Pseudomonas aeruginosa [4] it was 3980 nM.

For the origin of these results see ChEMBL document CHEMBL1139704, “Discovery of potent inhibitors of pseudomonal quorum sensing via pharmacophore modeling and in silico screening” (Bioorg Med Chem Lett, 2006).
